# A selection: hits, their analogues and other compounds. The true share with any hit is near 2%.
# eIF4H inh: inhibitors of RNA binding by human eIF4H; Q15056; inhibition, % at 35 µM; eIF4H fluorescence polarization binding assay; AID 2012; 290,000 tested, 0.94% active;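 also: calls also rest on retests at 20 µM and on dose response follow-up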
# DNA FID counter: displaces DNA intercalator in HCV helicase counter-screen. DNA fluorescent intercalator displacement, fluorescence. inhibition, % at 7.9 µM. 290,000 tested, 0.17% active. AID 1845; in the data active = inhibition above about 37%;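 also: 0% = vehicle and 100% = reference compound; higher means more ethidium bromide displaced from hairpin DNA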
# HCV NS3 hel inh: inhibitors of Hepatitis C virus NS3 helicase | NS3 helicase DNA unwinding, Cy5 molecular beacon fluorescence | inhibition, % at 10.9 µM | 290,000 tested, 0.56% active | AID 1800;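 active = inhibition above the mean of all tested compounds plus 3 SD, set per campaign, cut at about 35% in these data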;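 also: 0% = DMSO wells and 100% = thioflavine S control wells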
#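 System: Hepatitis C virus NS3 helicase domain fragment enzyme | Reagent: Annealed dual-labelled DNA beacon duplex, ATP-started | Compound dosing: 10.9 µM single point, 0.8% DMSO | Incubation: 1 h reaction at 25 °C, ATP-initiated | Technique: Cy5 fluorescence | Evaluation: Percent inhibition from t60/t0 fluorescence ratio | Benchmarks: Low DMSO, high thioflavine S at 110 µM | Replication: Singlicate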
# MLLE-PAM2 inh: blocks PAM2 peptide binding to the PABP1 MLLE domain; P11940; GST-MLLE / FITC-PAM2 fluorescence polarization; inhibition, % at 20 µM; 360,000 tested, 0.36% active; AID 588489; in the data active = inhibition above about 35%, passing the limit was not always enough;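 also: plate controls were DMSO wells with GST-MLLE for no effect and wells lacking GST-MLLE protein for full effect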
# core dimer inh: blocks dimerization of HCV core protein; TR-FRET GST/Flag-core106 dimerization, 1536-well; inhibition, % at 5 µM; 300,000 tested, 0.33% active; AID 1899;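 active = inhibition above the mean of all tested compounds plus 3 SD, set per screening campaign, cut at about 45% in these data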
#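 Assay system: tagged HCV core106 pair (GST and Flag); medium: KF-containing HEPES buffer, pH 7.45, DTT, CHAPS, BSA; also added: Eu donor and XL665 acceptor anti-tag antibodies; dosing: 5 µM single dose; timing: compound-protein-antibody incubation 4 h at 22.5 °C; signal: TR-FRET 671 and 617 nm emission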
# PABP polyA inh: PABP-poly(A) binding inhibition; inhibition, % at 35 µM; P11940; PABP-poly(A) RNA binding, fluorescence polarization; 290,000 tested, 1% active; AID 2014;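 also: calls also rest on retests at 20 µM and on dose response follow-up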
# * = called active by the depositor; i = inactive; u = inconclusive; x = no result shown; + = active, no number. Unless noted, no rule for the calls is given here.
SMILES,eIF4H inh,DNA FID counter,HCV NS3 hel inh,MLLE-PAM2 inh,core dimer inh,PABP polyA inh
C/C=C/C=C/C(=O)[C@@H]1[C@@H]([C@]2(C)OC(=O)C(C)=C2O)[C@H]2/C(=C(O)/C=C/C=C/C)C(=O)[C@]1(C)C(=O)C2(C)O (some centres undefined),60.7*,x,x,-7.5,13.4,40.1
Cc1c(Cl)cccc1NC(=S)NNc1ncc(C(F)(F)F)cc1Cl,11.8,-9.4,4.0,36.5*,-5.1,-0.7
NS(=O)(=O)c1cccc2c1c([N+](=O)[O-])cc1nc(O)c(O)nc12,x,x,x,38.4*,-2.9,x
Cc1ccc(C(=O)/C=C/c2cn(CC(O)CN3CCOCC3)c3ccccc23)cc1 (centres undefined),10.1,4.6,-76.2,-46.6,-11.8,-0.8
Cc1c(C(=O)Nc2cccc(Cl)c2)c2ccccn2c1CCc1ccncc1,u,-14.9,10.3,-24.8,x,85.0*
CC(=O)OC[C@@H]1CN(Cc2ccccc2)C[C@H](n2cnc3c(N(C)C(C)C)ncnc32)O1,x,x,x,-10.1,x,x
N#Cc1c(-c2ccccc2)nc(SCC(=O)N(c2ccccc2)c2ccccc2)[nH]c1=O,-8.6,-5.7,16.5,-7.3,19.0,5.1
Cc1c(/C=N/Nc2ccc(F)cc2)c(O)n(C)c(=O)c1C#N,80.7,1.4,4.2,4.2,-9.3,36.7*
Cc1c(N=O)c(-c2ccccc2)n(O)[n+]1[O-],x,x,x,-6.9,x,x
O=C(O)COc1ccccc1C(Nc1ccccn1)c1cc(Cl)c2cccnc2c1O (centres undefined),53.8*,-33.4,20.3,32.1,9.7,6.4*
Cc1ccc(O)c(C=Nc2ccc3[nH]ncc3c2)c1,68.4*,5.1,7.4,0.8,-5.3,+
COc1cn(-c2ccccc2)nc1C(=O)Nc1ccc(C)cc1Cl,-2.8,-14.9,-19.7,-1.6,-3.4,1.1
C=CCn1c(COc2ccc(F)cc2)nnc1SCC(=O)NC1CC1,x,x,x,-4.9,-0.4,x
COc1ccc(C(=O)NC2CC(C)(C)NC(C)(C)C2)cc1S(=O)(=O)N1CCOCC1,x,x,x,-2.5,x,x
Cc1cc(=O)n(CC(C)C)c(O)c1C#N,119.2*,-13.9,15.9,-1.1,1.6,67.8*
O=C(O)c1ccc(COc2ccccc2C=C2C(=O)c3ccccc3C2=O)cc1,0.2,-27.6,21.1,13.2,13.5,56.2*
CCNC(=O)COC(=O)c1cc(-c2ccco2)nc2ccccc12,89.2*,-26.2,29.3,-9.0,31.2,68.8*
CCOC(=O)C1=C(O)/C(=C\c2sccc2C)N=C1C,77.5*,-6.6,-5.3,9.5,-8.0,+
O=C(N/N=C/c1ccc([N+](=O)[O-])o1)C(=O)Nc1ccc(C(=O)O)cc1,83.2*,-4.8,-1.3,5.0,-5.8,61.9*
O=C(C1CCCO1)N1CCN(S(=O)(=O)c2cc(C(F)(F)F)ccc2Cl)CC1 (centres undefined),x,x,x,-6.9,x,x
CN1C(=O)Cc2cc(S(=O)(=O)Nc3ccc(N4CCOCC4)cc3)ccc21,-8.9,-18.6,3.6,5.0,18.8,-19.6
O=C(NCCO)Nc1ccc2nsnc2c1,0.7,8.3,-11.4,14.0,-0.1,-6.1
CCCCCCC1NC(C(=O)O)CS1 (centres undefined),-1.5,0.0,-0.3,38.0*,-5.0,-7.4
COc1ccc(NC(=O)CSc2nnc(-c3ccccc3C)n2N)cc1OC,1.6,-6.1,3.6,-3.8,2.0,-3.9
Cc1ccc(N(C(=O)Nc2ccccc2)C2=NCCC2)cc1,88.3*,-1.4,3.6,10.0,-0.3,54.1*
SMILES,eIF4H inh,DNA FID counter,HCV NS3 hel inh,MLLE-PAM2 inh,core dimer inh,PABP polyA inh
Cc1cc(C(=O)O)ccc1-c1ccc(/C=C2\NC(=O)N(Cc3ccc(F)cc3)C2=O)o1,80.7*,-13.3,1.0,-3.8,4.3,67.9*
O=C(O)CN1C(=O)/C(=C\c2cc(Br)ccc2OCc2ccc(F)cc2)SC1=S,18.9,19.3,14.2,12.1,25.1,24.5
CN(C)S(=O)(=O)c1cccc(NC(=O)COC(=O)/C=C/c2ccc(Br)o2)c1,u,-17.4,7.9,-4.3,1.9,39.1*
CC1=NC(C)(C)CC2CCC(O)C12 (centres undefined),x,x,x,20.4,x,x
CN(C)c1ccc(/C=C/c2cccc[n+]2[O-])cc1,u,-5.2,2.4,-30.5,-9.7,u
O=C(NC(=S)N1CCCC1)c1ccccc1Cl,4.8,-6.9,5.4,24.9,2.8,5.7
O=C(O)c1cc(-c2ccc(/C=C3/SC(=S)N(Cc4ccccc4)C3=O)o2)ccc1Cl,85.5*,-15.3,23.1,i,x,9.1*
Cc1cc(C)c2sc(NNC(=O)c3ccc(S(=O)(=O)N4CCc5ccccc5C4)cc3)nc2c1,7.8,-16.4,3.6,-74.6,64.2*,3.5
Cc1cccc(NC(=O)CCc2nnc3ccc(NCc4ccco4)nn23)n1,80.2*,-32.6,7.0,3.7,8.9,32.2
CCN(CCO)c1ncnc2c1sc1nc(C(C)C)c3c(c12)CC(C)(C)OC3,9.1,-6.6,-0.8,13.5,2.3,0.4
O=C(O)C1OCC2(CO1)COC(C(=O)O)OC2 (centres undefined),x,x,x,14.8,x,x
COc1ccc(-c2nc(S(=O)(=O)c3ccccc3)c(N3CCN(C)CC3)o2)cc1,x,x,x,12.2,x,x
Cc1cc(C)n(-c2cc(N3CCN(S(=O)(=O)c4ccc(C)c(C)c4)CC3)ccc2[N+](=O)[O-])n1,-6.8,-3.8,1.6,4.3,24.5,-13.3
C/C(=N/N=C(\C)c1ccccc1O)c1ccccc1O,85.9,-1.8,4.0,-11.7,-3.7,66.2*
COc1ccc(NC(=O)NC23CC4(C)CC(C)(CC(C)(C4)C2)C3)cc1OC,6.2,6.0,-1.9,1.9,4.0,-7.9
Cc1[nH]c2ccccc2c1C(c1ccccn1)c1c(C)[nH]c2ccccc12,55.2*,1.3,-8.7,6.9,2.0,60.8*
CC(C)=CCc1cc2c(=O)c3c(O)c4c(cc3oc2c(O)c1O)OC(C)C4(C)C (centres undefined),x,x,x,x,-1.9,x
COc1ccc(NC(=S)NC(=O)c2ccccc2)cn1,7.0,-10.8,4.9,42.1*,x,2.6
CCN1C(=O)CC(Sc2ccccc2N)C1=O (centres undefined),0.8,-1.7,1.4,7.5,-1.9,-4.0
C/C(=N\NC(=O)c1cc(-c2ccco2)nc2ccccc12)c1cccnc1,81.7*,-8.6,1.1,-0.4,15.1,+
CC(C)c1ccc(C2NC(=S)NC3=C2C(=O)CCC3)cc1 (centres undefined),+,-9.2,-6.7,-125.6,2.0,50.4

# Screens (PubChem)
